Measurements taken from paper PMC9123937 (International Journal of Nanomedicine, 2022).

How the values were obtained:
[1] = test system: MHCC-97H cells; assay: Cytotoxicity study; type: cell-based; conditions: Homo sapiens, MHCC97H, 96 h, read-out: 96-hour inhibition rate
Method in brief: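 MHCC-97H cells seeded at 3×10^3 cells/well in 96-well plates and cultured 24 h. Test compound added at final 0, 6.25, 12.5, 25, 50 or 100 μg/mL for 24, 48, 72 or 96 h at 37°C, with 0.1% DMSO as negative control. MTT (5 mg/mL stock) added for 3.5 h at 37°C, formazan dissolved in DMSO, absorbance read at 490 nm.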

[2] = test system: MHCC-97H cells; assay: Apoptosis assay; type: cell-based, human; conditions: 24 h
Method in brief: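 MHCC-97H cells (high-glucose DMEM, 10% FBS, 37°C, 5% CO2) seeded at 2×10^5 cells/well in 6-well plates and cultured 24 h. Test compound added at 5, 10 or 20 μmol/L for a further 24 h, with 0.1% DMSO and medium controls. Harvested cells stained with Annexin V-FITC and PI for 15 min in the dark in binding buffer, then analysed by flow cytometry.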

COc1cc(/C=C/C(=O)CC(=O)/C=C/c2ccc(O)c(OC)c2)ccc1O [CU, curcumin]
inhibition at 100 µg/mL [1]: 68.2 ± 1.19%
apoptosis rate ([2]; 5 μmol/L): 17.29 ± 0.66%
apoptosis rate ([2]; 10 μmol/L): 25.74 ± 0.61%
apoptosis rate ([2]; 20 μmol/L): 33.11 ± 1.00%
